Measured values: ChEMBL document CHEMBL4689842, “EUbOPEN Chemogenomics Library wave 1” (2021)
Several values for one entry are separate records, joined by “and”; a condition that tells them apart may be missing. Equal entries are not always repeated.

Test system: Fibroblast
Assay: Multiplex assay against human fibroblast
Format: toxicity, cell-based
Summary of the method: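 Four dyes were applied at seeding to live cells: Hoechst33342, BioTracker Green Microtubule Cytoskeleton Dye, MitoTracker Red and Annexin V Alexa Fluor 680. Imaging after compound addition used a CQ1 microscope at 37°C and 5% CO2. CellPathfinder machine-learning gating then sorted cells into Hoechst high-intensity objects or normal cells, normal cells into healthy, pyknosed or fragmented nuclei, and pyknosed cells into mitotic or apoptotic, with tubulin, mitochondrial-mass and membrane-permeability phenotypes given as per cents of healthy-nucleus cells.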

[1] = 12 h, 1 µM, compound concentration 1 uM, replicate 1
[2] = 12 h, 1 µM, compound concentration 1 uM, replicate 2
[3] = 12 h, 10 µM, compound concentration 10 uM, replicate 1
[4] = 12 h, 10 µM, compound concentration 10 uM, replicate 2
[5] = 24 h, 1 µM, compound concentration 1 uM, replicate 1
[6] = 24 h, 1 µM, compound concentration 1 uM, replicate 2
[7] = 24 h, 10 µM, compound concentration 10 uM, replicate 1
[8] = 24 h, 10 µM, compound concentration 10 uM, replicate 2
[9] = 48 h, 1 µM, compound concentration 1 uM, replicate 1
[10] = 48 h, 1 µM, compound concentration 1 uM, replicate 2
[11] = 48 h, 10 µM, compound concentration 10 uM, replicate 1
[12] = 48 h, 10 µM, compound concentration 10 uM, replicate 2

CS(=O)(=O)N1CCCC(NC(=O)[C@H](CCC2CCCCC2)NC(=O)c2ccc(CNc3ncnc4c3nnn4-c3ccccc3)cc2)C1 (stereo not given in full) [SR-301]
Population Apoptotic (%) [1]: 58% and 60% and 56%
Population Fragmented Nuclei (%) [1]: 22% and 18% and 20%
Population Healthy Nuclei (%) [1]: 31% and 27% and 35%
Population Hoechst High Intensity Objects (%) [1]: 21% and 15% and 12%
Population Membrane Permeable-Phenotype (%) [1]: 16% and 32% and 28%
Population Mitochondria Different-Phenotype (%) [1]: 13% and 12% and 26%
Population Mitotic Cells (%) [1]: 41% and 39% and 43%
Population Normal (%) [1]: 78% and 84% and 87%
Population Pyknosed Nuclei (%) [1]: 46% and 53% and 44%
Population Tubulin-Different-Phenotype (%) [1]: 47% and 61% and 57%
Total Cell Count [1]: 146 and 134
Population Apoptotic (%) [2]: 25% and 63% and 33%
Population Fragmented Nuclei (%) [2]: 14% and 11% and 7%
Population Healthy Nuclei (%) [2]: 81% and 70% and 89%
Population Mitochondria Different-Phenotype (%) [2]: 20% and 14% and 10%
Population Mitotic Cells (%) [2]: 75% and 36% and 66%
Population Normal (%) [2]: 80% and 86% and 94%
Population Tubulin-Different-Phenotype (%) [2]: 21% and 19% and 12%
Total Cell Count [2]: 135 and 58 and 69
Population Apoptotic (%) [3]: 94% and 85% and 73%
Population Fragmented Nuclei (%) [3]: 34% and 37% and 21%
Population Healthy Nuclei (%) [3]: 20% and 17% and 28%
Population Hoechst High Intensity Objects (%) [3]: 19% and 17% and 12%
Population Membrane Permeable-Phenotype (%) [3]: 36% and 16% and 19%
Population Mitochondria Different-Phenotype (%) [3]: 20% and 25% and 36%
Population Normal (%) [3]: 80% and 82% and 87%
Population Pyknosed Nuclei (%) [3]: 45% and 44% and 50%
Population Tubulin-Different-Phenotype (%) [3]: 32% and 48% and 51%
Total Cell Count [3]: 153 and 216 and 163
Population Apoptotic (%) [4]: 80% and 75% and 41%
Population Fragmented Nuclei (%) [4]: 39% and 27%
Population Healthy Nuclei (%) [4]: 25% and 58%
Population Membrane Permeable-Phenotype (%) [4]: 61% and 54% and 30%
Population Mitochondria Different-Phenotype (%) [4]: 66% and 54% and 34%
Population Mitotic Cells (%) [4]: 20% and 25% and 58%
Population Normal (%) [4]: 89% and 95% and 97%
Population Pyknosed Nuclei (%) [4]: 39% and 47% and 20%
Population Tubulin-Different-Phenotype (%) [4]: 55% and 54% and 34%
Total Cell Count [4]: 89 and 86 and 105
Population Apoptotic (%) [5]: 58% and 59% and 61%
Population Fragmented Nuclei (%) [5]: 20% and 24% and 25%
Population Healthy Nuclei (%) [5]: 39% and 33% and 42%
Population Hoechst High Intensity Objects (%) [5]: 18% and 10%
Population Membrane Permeable-Phenotype (%) [5]: 35% and 23% and 20%
Population Mitochondria Different-Phenotype (%) [5]: 17% and 9% and 18%
Population Mitotic Cells (%) [5]: 41% and 40% and 38%
Population Normal (%) [5]: 81% and 89%
Population Pyknosed Nuclei (%) [5]: 41% and 42% and 31%
Population Tubulin-Different-Phenotype (%) [5]: 53% and 66% and 52%
Total Cell Count [5]: 123 and 142 and 153
Population Fragmented Nuclei (%) [6]: 12% and 7%
Population Healthy Nuclei (%) [6]: 78% and 80% and 86%
Population Membrane Permeable-Phenotype (%) [6]: 7% and 6% and 3%
Population Mitochondria Different-Phenotype (%) [6]: 20% and 10% and 8%
Population Mitotic Cells (%) [6]: 87% and 60% and 55%
Population Normal (%) [6]: 80% and 95% and 96%
Population Pyknosed Nuclei (%) [6]: 9% and 12% and 6%
Population Tubulin-Different-Phenotype (%) [6]: 13% and 26% and 14%
Total Cell Count [6]: 148 and 64 and 84
Population Apoptotic (%) [7]: 84% and 87%
Population Fragmented Nuclei (%) [7]: 31% and 40% and 42%
Population Healthy Nuclei (%) [7]: 24% and 22%
Population Hoechst High Intensity Objects (%) [7]: 20% and 15% and 21%
Population Membrane Permeable-Phenotype (%) [7]: 23% and 21% and 17%
Population Mitochondria Different-Phenotype (%) [7]: 43% and 48% and 34%
Population Mitotic Cells (%) [7]: 15% and 12%
Population Normal (%) [7]: 79% and 84% and 78%
Population Pyknosed Nuclei (%) [7]: 43% and 36% and 35%
Population Tubulin-Different-Phenotype (%) [7]: 63% and 53% and 68%
Total Cell Count [7]: 154 and 214 and 166
Population Apoptotic (%) [8]: 91% and 94% and 89%
Population Fragmented Nuclei (%) [8]: 25% and 32% and 19%
Population Hoechst High Intensity Objects (%) [8]: 9%
Population Mitotic Cells (%) [8]: 8% and 5% and 10%
Population Normal (%) [8]: 90%
Population Pyknosed Nuclei (%) [8]: 49% and 50% and 21%
Total Cell Count [8]: 98 and 89 and 110
Population Apoptotic (%) [9]: 75% and 70%
Population Fragmented Nuclei (%) [9]: 38% and 39% and 30%
Population Healthy Nuclei (%) [9]: 46% and 41%
Population Hoechst High Intensity Objects (%) [9]: 25% and 18%
Population Membrane Permeable-Phenotype (%) [9]: 32% and 27% and 25%
Population Mitochondria Different-Phenotype (%) [9]: 8% and 9% and 10%
Population Mitotic Cells (%) [9]: 25% and 30%
Population Normal (%) [9]: 74% and 81%
Population Pyknosed Nuclei (%) [9]: 16% and 19% and 23%
Population Tubulin-Different-Phenotype (%) [9]: 43% and 48% and 50%
Total Cell Count [9]: 135 and 127 and 148
Population Apoptotic (%) [10]: 100% and 60%
Population Fragmented Nuclei (%) [10]: 19% and 21% and 22%
Population Healthy Nuclei (%) [10]: 80% and 73% and 75%
Population Hoechst High Intensity Objects (%) [10]: 8% and 7% and 5%
Population Membrane Permeable-Phenotype (%) [10]: 20% and 15% and 13%
Population Mitochondria Different-Phenotype (%) [10]: 3% and 1%
Population Normal (%) [10]: 91% and 92% and 94%
Population Pyknosed Nuclei (%) [10]: 0% and 4% and 1%
Population Tubulin-Different-Phenotype (%) [10]: 39% and 17% and 40%
Total Cell Count [10]: 131 and 116 and 118
Population Apoptotic (%) [11]: 85% and 83% and 92%
Population Fragmented Nuclei (%) [11]: 41% and 44% and 50%
Population Healthy Nuclei (%) [11]: 22% and 29% and 25%
Population Hoechst High Intensity Objects (%) [11]: 20% and 26%
Population Membrane Permeable-Phenotype (%) [11]: 32% and 23%
Population Mitochondria Different-Phenotype (%) [11]: 40% and 48% and 30%
Population Mitotic Cells (%) [11]: 15% and 16% and 7%
Population Normal (%) [11]: 79% and 73%
Population Pyknosed Nuclei (%) [11]: 35% and 25%
Population Tubulin-Different-Phenotype (%) [11]: 48% and 44% and 53%
Total Cell Count [11]: 141 and 195
Population Apoptotic (%) [12]: 84% and 100% and 94%
Population Fragmented Nuclei (%) [12]: 51% and 53%
Population Healthy Nuclei (%) [12]: 35% and 24% and 30%
Population Hoechst High Intensity Objects (%) [12]: 16% and 29%
Population Membrane Permeable-Phenotype (%) [12]: 34% and 14% and 27%
Population Mitochondria Different-Phenotype (%) [12]: 78% and 85% and 72%
Population Mitotic Cells (%) [12]: 0% and 5%
Population Normal (%) [12]: 83% and 70%
Population Pyknosed Nuclei (%) [12]: 20% and 24% and 15%
Population Tubulin-Different-Phenotype (%) [12]: 34% and 32% and 54%
Total Cell Count [12]: 89 and 137 and 153
